Assay results from ChEMBL document CHEMBL4177526, “Discovery and structure activity relationship of the first potent cryptosporidium FIKK kinase inhibitor” (Bioorg Med Chem, 2017).
One block for each compound: values may come before it. Calls of active or inactive are those of the source. The calls are words filed in the database; no cut-off is given here.

Columns and labels:
[1] = Inhibition of Cryptosporidium parvum CDPK1 using PLARTLSVAGLPGKK peptide as substrate by NADH coupled LDH-PK ATPase assay
Outline: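 NADH-coupled LDH-PK ATPase read-out with 1.2 nM recombinant CpCDPK1, 0.25 mM ATP, 0.1 mM Syntide 2.0 peptide and 2 mM CaCl2. Inhibitors were made as 10 mM DMSO stocks and tested in 2-fold serial dilutions. IC50 is the average of triplicate experiments.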

[2] = Inhibition of recombinant Cryptosporidium parvum FIKK using RRRAPSFYRK peptide as substrate by NADH coupled LDH-PK ATPase assay
[3] = system: Cryptosporidium parvum; assay: Inhibition of recombinant Cryptosporidium parvum FIKK assessed as change in melting temperature at 50 uM by differential static light scattering method
[4] = Ratio of EC50 for antiparasitic activity against Cryptosporidium parvum Iowa oocysts infected in human HCT8 cells to IC50 for Cryptosporidium parvum CDPK1; assay type: functional
[5] = Ratio of EC50 for antiparasitic activity against Cryptosporidium parvum Iowa oocysts infected in human HCT8 cells to IC50 for recombinant Cryptosporidium parvum FIKK; assay type: functional, cell-based
[6] = system: Cryptosporidium parvum; assay: Antiparasitic activity against Cryptosporidium parvum Iowa oocysts infected in human HCT8 cells pretreated prior to infection measured after 48 hrs by fluorescein labeled Vicia villosa lectin/Hoechst 33258 staining based epifluorescence microscopic analysis; assay type: functional, organism-based
Outline: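 HCT-8 cells grown in RPMI-1640 with 10% heat-inactivated FBS and penicillin. Three-fold compound dilutions in culture medium were added to confluent cells before about 5500 excysted C. parvum Iowa oocysts per well. After 48 h, cells were fixed with 4% paraformaldehyde and permeabilized. Vacuoles were stained with fluorescein-Vicia villosa lectin (1.33 µg/mL, 1 h, 37 °C) and nuclei with Hoechst 33258, then imaged by epifluorescence microscopy.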

[7] = molecular target: Calcium-dependent protein kinase 2 (Cryptosporidium parvum, UniProt Q6S4V9); assay: Inhibition of Cryptosporidium parvum calcium-dependent protein kinase 2
[8] = molecular target: Mitogen-activated protein kinase 14 (Homo sapiens) (UniProt Q16539); assay: Inhibition of human p38alpha at 1 uM relative to control
[9] = molecular target: Vascular endothelial growth factor receptor 2 (Homo sapiens) (UniProt P35968); assay: Inhibition of human KDR at 1 uM relative to control
Sequence of Vascular endothelial growth factor receptor 2 (Homo sapiens) (P35968 whole entry): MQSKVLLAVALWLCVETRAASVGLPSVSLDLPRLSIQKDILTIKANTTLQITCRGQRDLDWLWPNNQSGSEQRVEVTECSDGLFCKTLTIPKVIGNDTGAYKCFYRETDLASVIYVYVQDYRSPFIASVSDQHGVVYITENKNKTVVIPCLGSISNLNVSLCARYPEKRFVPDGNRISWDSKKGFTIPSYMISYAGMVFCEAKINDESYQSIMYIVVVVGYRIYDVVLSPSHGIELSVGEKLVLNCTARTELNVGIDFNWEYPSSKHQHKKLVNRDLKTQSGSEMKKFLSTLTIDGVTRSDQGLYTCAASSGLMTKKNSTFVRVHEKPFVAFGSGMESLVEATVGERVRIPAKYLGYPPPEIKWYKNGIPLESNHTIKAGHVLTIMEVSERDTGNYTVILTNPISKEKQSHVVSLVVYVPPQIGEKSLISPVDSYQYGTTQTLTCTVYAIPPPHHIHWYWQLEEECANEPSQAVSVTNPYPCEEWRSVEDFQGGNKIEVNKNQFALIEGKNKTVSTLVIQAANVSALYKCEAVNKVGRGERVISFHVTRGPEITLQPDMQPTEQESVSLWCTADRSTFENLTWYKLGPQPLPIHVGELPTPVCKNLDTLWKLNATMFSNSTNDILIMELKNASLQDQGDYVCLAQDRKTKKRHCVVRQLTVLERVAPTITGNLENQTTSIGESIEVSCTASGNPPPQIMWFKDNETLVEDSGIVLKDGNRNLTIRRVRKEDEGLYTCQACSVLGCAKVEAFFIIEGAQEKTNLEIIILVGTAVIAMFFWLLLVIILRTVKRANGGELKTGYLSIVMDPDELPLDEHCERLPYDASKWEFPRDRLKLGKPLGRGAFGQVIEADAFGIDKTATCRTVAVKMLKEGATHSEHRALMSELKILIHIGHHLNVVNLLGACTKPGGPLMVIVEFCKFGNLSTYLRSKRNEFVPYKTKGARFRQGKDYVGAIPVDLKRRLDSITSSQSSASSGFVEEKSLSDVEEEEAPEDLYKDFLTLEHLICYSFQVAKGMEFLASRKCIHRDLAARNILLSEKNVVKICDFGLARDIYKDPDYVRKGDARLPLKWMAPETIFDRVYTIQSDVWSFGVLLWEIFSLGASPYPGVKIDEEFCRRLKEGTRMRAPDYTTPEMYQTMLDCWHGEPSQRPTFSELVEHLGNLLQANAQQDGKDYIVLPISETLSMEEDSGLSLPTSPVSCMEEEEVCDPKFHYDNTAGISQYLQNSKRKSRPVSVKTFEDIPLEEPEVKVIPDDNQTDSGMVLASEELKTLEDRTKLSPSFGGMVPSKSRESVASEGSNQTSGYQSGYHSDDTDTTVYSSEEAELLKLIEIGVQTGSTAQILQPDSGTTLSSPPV

[10] = system: Cryptosporidium parvum; assay: Inhibition of Cryptosporidium parvum CDPK6 assessed as change in melting temperature by DSLS method
[11] = Inhibition of Cryptosporidium parvum Iowa II calcium/calmodulin-dependent protein kinase
[12] = molecular target: Calcium/calmodulin-dependent protein kinase with a kinase domain and 4 calmodulin like EF hands (Cryptosporidium parvum (strain Iowa II)) (UniProt Q5CYL9); assay: Inhibition of Cryptosporidium parvum Iowa II calcium/calmodulin-dependent protein kinase with a kinase domain and 4 calmodulin like EF hands assessed as change in melting temperature by DSLS method
Sequence of Calcium/calmodulin-dependent protein kinase with a kinase domain and 4 calmodulin like EF hands (Cryptosporidium parvum (strain Iowa II)) (Q5CYL9 as listed by the source): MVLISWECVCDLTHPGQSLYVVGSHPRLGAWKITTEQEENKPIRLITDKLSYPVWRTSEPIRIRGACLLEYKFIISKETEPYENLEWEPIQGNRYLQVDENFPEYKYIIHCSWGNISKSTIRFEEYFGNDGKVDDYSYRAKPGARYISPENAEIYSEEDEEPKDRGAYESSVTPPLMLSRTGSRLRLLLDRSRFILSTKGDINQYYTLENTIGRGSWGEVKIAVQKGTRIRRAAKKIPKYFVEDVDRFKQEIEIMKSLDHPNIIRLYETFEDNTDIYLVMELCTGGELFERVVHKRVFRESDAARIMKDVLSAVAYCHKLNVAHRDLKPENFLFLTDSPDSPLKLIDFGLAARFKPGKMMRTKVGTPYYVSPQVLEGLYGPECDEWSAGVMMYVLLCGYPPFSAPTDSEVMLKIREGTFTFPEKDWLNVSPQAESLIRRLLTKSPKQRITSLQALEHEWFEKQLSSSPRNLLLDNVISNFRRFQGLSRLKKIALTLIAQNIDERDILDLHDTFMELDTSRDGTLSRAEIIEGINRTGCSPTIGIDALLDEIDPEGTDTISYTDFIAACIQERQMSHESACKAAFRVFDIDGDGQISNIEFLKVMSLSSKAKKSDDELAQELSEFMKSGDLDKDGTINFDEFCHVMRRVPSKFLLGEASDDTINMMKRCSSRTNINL

[13] = molecular target: Cell division control protein 28, putative (Cryptosporidium parvum (strain Iowa II)) (UniProt A3FPL9); assay: Inhibition of Cryptosporidium parvum Iowa II cell division control protein 28 assessed as change in melting temperature by DSLS method
[14] = Inhibition of Cryptosporidium parvum Iowa II cyclin-dependent kinase 3
[15] = Inhibition of Cryptosporidium parvum CDPK6
[16] = system: Cryptosporidium parvum Iowa II; assay: Inhibition of Cryptosporidium parvum Iowa II glycogen synthase kinase assessed as change in melting temperature by DSLS method
[17] = molecular target: Cgd5_820 protein (Cryptosporidium parvum, UniProt F0X4H1); assay: Inhibition of Cryptosporidium parvum calcium/calmodulin dependent protein kinase with a kinase domain and 4 calmodulin like EF hands
[18] = system: Cryptosporidium parvum; assay: Inhibition of Cryptosporidium parvum CDPK1 assessed as increase in thermal stabilization
[19] = molecular target: Vascular endothelial growth factor receptor 2 (Homo sapiens) (UniProt P35968); assay: Inhibition of human KDR at 100 nM relative to control
[20] = molecular target: Mitogen-activated protein kinase (Cryptosporidium parvum (strain Iowa II), UniProt A3FQ79); assay: Inhibition of Cryptosporidium parvum Iowa II mitogen-activated protein kinase
Sequence of Mitogen-activated protein kinase (A3FQ79 whole entry): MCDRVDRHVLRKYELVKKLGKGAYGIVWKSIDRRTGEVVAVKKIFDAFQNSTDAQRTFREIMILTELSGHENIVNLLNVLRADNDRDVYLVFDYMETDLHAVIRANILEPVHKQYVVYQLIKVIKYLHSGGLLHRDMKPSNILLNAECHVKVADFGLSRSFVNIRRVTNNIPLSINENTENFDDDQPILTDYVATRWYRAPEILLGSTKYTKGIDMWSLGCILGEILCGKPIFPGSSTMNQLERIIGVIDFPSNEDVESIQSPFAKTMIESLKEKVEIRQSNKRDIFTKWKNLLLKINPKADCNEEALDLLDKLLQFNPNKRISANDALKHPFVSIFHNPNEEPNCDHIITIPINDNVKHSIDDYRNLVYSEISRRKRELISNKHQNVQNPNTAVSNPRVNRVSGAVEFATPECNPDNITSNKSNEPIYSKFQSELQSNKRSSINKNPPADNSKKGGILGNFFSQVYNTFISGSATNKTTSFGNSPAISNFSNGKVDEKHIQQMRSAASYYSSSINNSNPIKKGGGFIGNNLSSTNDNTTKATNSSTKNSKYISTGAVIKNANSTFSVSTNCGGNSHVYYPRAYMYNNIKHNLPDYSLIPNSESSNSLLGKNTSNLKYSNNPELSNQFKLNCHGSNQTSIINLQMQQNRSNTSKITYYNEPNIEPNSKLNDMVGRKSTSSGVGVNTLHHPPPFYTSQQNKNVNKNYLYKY

[21] = Inhibition of Cryptosporidium parvum Iowa II ser/Thr protein kinase FIKK
[22] = molecular target: Calcium/calmodulin-dependent protein kinase with a kinase domain and 2 calmodulin-like EF hands (Cryptosporidium parvum (strain Iowa II)) (UniProt Q5CZ29); assay: Inhibition of Cryptosporidium parvum Iowa II calcium/calmodulin-dependent protein kinase with a kinase domain and 2 calmodulin-like EF hands assessed as change in melting temperature by DSLS method
[23] = molecular target: Cell division control protein 28, putative (Cryptosporidium parvum (strain Iowa II), UniProt A3FPL9); assay: Inhibition of Cryptosporidium parvum Iowa II cell division control protein 28
[24] = molecular target: Mitogen-activated protein kinase kinase kinase kinase 4 (Homo sapiens) (UniProt O95819); assay: Inhibition of human MAP4K4 at 1 uM relative to control
[25] = molecular target: Calcium/calmodulin-dependent protein kinase with a kinase domain and 2 calmodulin-like EF hands (Cryptosporidium parvum (strain Iowa II), UniProt Q5CZ29); assay: Inhibition of Cryptosporidium parvum Iowa II calcium/calmodulin-dependent protein kinase with a kinase domain and 2 calmodulin-like EF hands
Sequence of Calcium/calmodulin-dependent protein kinase with a kinase domain and 2 calmodulin-like EF hands (Q5CZ29 whole entry, the tested form may be a part): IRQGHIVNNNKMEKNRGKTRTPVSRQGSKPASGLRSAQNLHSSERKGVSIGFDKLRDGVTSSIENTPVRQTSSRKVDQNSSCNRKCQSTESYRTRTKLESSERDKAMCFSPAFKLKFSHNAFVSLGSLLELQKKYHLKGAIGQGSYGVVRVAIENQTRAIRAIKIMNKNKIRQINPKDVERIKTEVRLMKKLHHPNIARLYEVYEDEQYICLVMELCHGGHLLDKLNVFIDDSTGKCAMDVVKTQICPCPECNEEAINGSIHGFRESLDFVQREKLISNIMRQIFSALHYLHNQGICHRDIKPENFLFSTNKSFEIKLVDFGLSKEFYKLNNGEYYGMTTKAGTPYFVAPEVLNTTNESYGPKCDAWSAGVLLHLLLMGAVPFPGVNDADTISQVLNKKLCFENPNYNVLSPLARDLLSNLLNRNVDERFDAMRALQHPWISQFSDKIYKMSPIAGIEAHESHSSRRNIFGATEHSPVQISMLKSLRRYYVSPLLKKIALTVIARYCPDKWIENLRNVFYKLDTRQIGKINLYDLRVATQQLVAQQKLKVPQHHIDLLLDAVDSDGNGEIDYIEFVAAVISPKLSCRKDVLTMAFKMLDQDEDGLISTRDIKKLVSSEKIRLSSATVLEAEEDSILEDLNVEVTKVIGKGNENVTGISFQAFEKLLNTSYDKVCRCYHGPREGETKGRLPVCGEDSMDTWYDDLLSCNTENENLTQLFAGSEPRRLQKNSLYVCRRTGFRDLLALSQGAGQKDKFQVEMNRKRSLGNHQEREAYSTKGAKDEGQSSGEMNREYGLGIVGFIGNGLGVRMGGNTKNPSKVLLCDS

[26] = molecular target: Calcium-dependent protein kinase 2 (Cryptosporidium parvum) (UniProt Q6S4V9); assay: Inhibition of Cryptosporidium parvum calcium-dependent protein kinase 2 assessed as change in melting temperature by DSLS method
[27] = system: Cryptosporidium parvum Iowa II; assay: Inhibition of Cryptosporidium parvum Iowa II calcium/calmodulin-dependent protein kinase assessed as change in melting temperature by DSLS method
[28] = molecular target: Cgd5_820 protein (Cryptosporidium parvum) (UniProt F0X4H1); assay: Inhibition of Cryptosporidium parvum calcium/calmodulin dependent protein kinase with a kinase domain and 4 calmodulin like EF hands assessed as change in melting temperature by DSLS method
[29] = system: Cryptosporidium parvum Iowa II; assay: Inhibition of Cryptosporidium parvum Iowa II Serine/threonine-protein kinase Nek2 assessed as change in melting temperature by DSLS method
[30] = molecular target: Mitogen-activated protein kinase (Cryptosporidium parvum (strain Iowa II)) (UniProt A3FQ79); assay: Inhibition of Cryptosporidium parvum Iowa II mitogen-activated protein kinase assessed as change in melting temperature by DSLS method
Sequence of Mitogen-activated protein kinase (Cryptosporidium parvum (strain Iowa II)) (A3FQ79 as listed by the source): as the sequence (A3FQ79 whole entry) above

[31] = molecular target: Calcium/calmodulin-dependent protein kinase with a kinase domain and 4 calmodulin like EF hands (Cryptosporidium parvum (strain Iowa II), UniProt Q5CYL9); assay: Inhibition of Cryptosporidium parvum Iowa II calcium/calmodulin-dependent protein kinase with a kinase domain and 4 calmodulin like EF hands
Sequence of Calcium/calmodulin-dependent protein kinase with a kinase domain and 4 calmodulin like EF hands (Q5CYL9 whole entry, the tested form may be a part): as the sequence (Q5CYL9 as listed by the source) above

[32] = system: Cryptosporidium parvum Iowa II; assay: Inhibition of Cryptosporidium parvum Iowa II cyclin-dependent kinase 3 assessed as change in melting temperature by DSLS method
[33] = Inhibition of Cryptosporidium parvum Iowa II serine/threonine-protein kinase Nek2
[34] = Inhibition of Cryptosporidium parvum Iowa II glycogen synthase kinase
[35] = system: Cryptosporidium parvum; assay: Antiparasitic activity against Cryptosporidium parvum isolate AUCP-1 sporozoites infected in human HCT8 cells treated for 24 hrs followed by compound washout and supplemented with fresh medium containing compound at 24 intervals; assay type: functional, organism-based; conditions: isolate AUCP-1, HCT-8, 24 h
[36] = Efflux ratio of permeability in human Caco2 cells; assay type: ADME, cell-based; conditions: Caco-2
[37] = Permeability in human Caco2 cells; assay type: ADME, cell-based; conditions: Caco-2, read-out: permeability
[38] = Cryptosporidium parvum, Iowa, HCT-8, read-out: EC50

IC50 [1]: 1.5 µM | IC50 [2]: 4.1 µM
Compound: N#Cc1cccc(-c2nc(N)sc2-c2ccc3ncccc3n2)c1

IC50 [1]: 0.073 µM | IC50 [2]: 0.14 µM
Compound: Cc1cc(-c2nc(N)sc2-c2ccc3ncccc3n2)ccc1F

IC50 [1]: 0.4 µM | IC50 [2]: > 10 µM
Compound: Cc1ccnc2ccc(-c3sc(N)nc3-c3ccc(F)c(Cl)c3)nc12

IC50 [1]: 0.45 µM | IC50 [2]: 0.025 µM | ΔTm [3]: 3.6 °C
Compound: Nc1nc(-c2ccc(F)c(Cl)c2)c(-c2ccc3ncccc3n2)s1

IC50 [1]: > 10 µM | IC50 [2]: 0.75 µM
Compound: Nc1nc(-c2ccc(Cl)c(Cl)c2)c(-c2ccc3ncccc3n2)s1

IC50 [1]: 0.019 µM | IC50 [2]: 2.9 µM | ΔTm [3]: 0.82 °C | EC50 [6, 38]: 3.9 µM
Compound: Cc1ccc(-c2nc(N)sc2-c2ccc3ncccc3n2)cc1C
Ratio [4]: 204 | Ratio [5]: 1.3

IC50 [1]: 0.19 µM | IC50 [2]: 0.042 µM | ΔTm [3]: 4.2 °C
Compound: Nc1nc(-c2ccccc2)c(-c2ccc3ncccc3n2)s1

IC50 [1]: 0.375 µM | IC50 [2]: 3.26 µM
Compound: Nc1nc(-c2ccc(Cl)cc2)c(-c2ccc3ncccc3n2)s1

IC50 [1]: 0.074 µM | IC50 [2]: > 10 µM
Compound: CCc1cccc(-c2nc(N)sc2-c2ccc3ncccc3n2)c1

IC50 [1]: 1.51 µM | IC50 [2]: 3.6 µM
Compound: CNc1nc(-c2cccc(Cl)c2)c(-c2ccc3ncccc3n2)s1

Compound: Nc1nc(-c2cccc(Cl)c2)c(-c2ccc3ncccc3n2)s1 [GW780159X]
IC50 [7]: > 10 µM | inhibition [8]: 50% | inhibition [9]: 67% | ΔTm [10]: < 2 °C | Ratio [4]: 66 | IC50 [11]: > 10 µM | ΔTm [12]: < 2 °C | ΔTm [13]: < 2 °C | IC50 [14]: > 10 µM | IC50 [15]: > 10 µM | ΔTm [16]: < 2 °C | IC50 [1]: 0.084 µM | IC50 [17]: > 10 µM | inhibition [18]: Active | Ratio [5]: 1840 | inhibition [19]: 33% | IC50 [20]: > 10 µM | IC50 [21]: 0.003 µM | ΔTm [22]: < 2 °C | IC50 [23]: > 10 µM | IC50 [2]: 0.003 µM | inhibition [24]: 60% | IC50 [25]: > 10 µM | ΔTm [26]: < 2 °C | ΔTm [27]: < 2 °C | ΔTm [28]: < 2 °C | ΔTm [29]: < 2 °C | ΔTm [30]: < 2 °C | IC50 [31]: > 10 µM | ΔTm [32]: < 2 °C | IC50 [33]: > 10 µM | ΔTm [3]: 5.1 °C | IC50 [34]: > 10 µM | EC50 [6, 38]: 5.5 µM

EC50 [35]: 2.56 µM | EC50 [6, 38]: 4.1 µM
Compound: CC(C)(C)n1nc(-c2cccc3ccccc23)c2c(N)ncnc21
Ratio [4]: 1

IC50 [1]: 0.22 µM | IC50 [2]: 0.22 µM | ΔTm [3]: 4.7 °C
Compound: Nc1nc(-c2ccc(F)cc2)c(-c2ccc3ncccc3n2)s1 [GW785804X]

IC50 [1]: 2.6 µM | IC50 [2]: > 10 µM | ΔTm [3]: 0.4 °C
Compound: COc1ccc(-c2nc(N)sc2-c2ccc3ncccc3n2)cc1

IC50 [1]: 0.26 µM | IC50 [2]: 0.18 µM
Compound: COc1cccc(-c2nc(N)sc2-c2ccc3ncccc3n2)c1

IC50 [1]: > 10 µM | IC50 [2]: > 10 µM | ΔTm [3]: 1 °C
Compound: CC(C)c1cccc(-c2nc(N)sc2-c2ccc3ncccc3n2)c1

IC50 [1]: 0.35 µM | IC50 [2]: 1.2 µM
Compound: Nc1nc(-c2cccc(C(F)(F)F)c2)c(-c2ccc3ncccc3n2)s1

IC50 [1]: 0.33 µM | IC50 [2]: > 10 µM
Compound: CC(=O)Nc1nc(-c2cccc(Cl)c2)c(-c2ccc3ncccc3n2)s1

IC50 [1]: 3.5 µM | IC50 [2]: > 10 µM | EC50 [6]: Not Active
Compound: Nc1nc(-c2cc(Cl)cc(Cl)c2)c(-c2ccc3ncccc3n2)s1

IC50 [1]: 0.21 µM | IC50 [2]: 0.22 µM | efflux ratio [36]: < 1 | Papp [37]: 16 ×10⁻⁶ cm/s | ΔTm [3]: 4.9 °C | EC50 [6, 38]: 1.3 µM
Compound: Nc1nc(-c2cccc(F)c2)c(-c2ccc3ncccc3n2)s1
Ratio [4]: 6 | Ratio [5]: 6
